# Reference: ChEMBL document CHEMBL1123026, “Preparation and antiarthritic and analgesic activity of 4,5-diaryl-2-(substituted thio)-1H-imidazoles and their sulfoxides and sulfones” (1985)
# Key:
# Assay type in all cases: functional
# Mus musculus [1] = experiment: Effective dose by mouse phenyl-p-benzoquinone writhing (PQW)assay after peroral administration; activity value ranges from (1.9-10.1); conditions: po
# How it was run: (§1)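 Fasted (17-21 h) female white mice, 5-20 per double-blind test, dosed orally with compound suspended in 1% methylcellulose. 0.20 mL aqueous 0.01% phenyl-p-benzoquinone given i.p. 6 min before a 10-min observation for stretching/writhing. ED50 (dose protecting 50% of mice) calculated by the moving-average method.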
# Mus musculus [2] = experiment: Effective dose by mouse phenyl-p-benzoquinone writhing (PQW)assay after peroral administration; activity value ranges from (7.7-33.2); conditions: po; how it was run: as §1
# Rattus norvegicus [3] = experiment: Effective dose determined against rat adjuvant arthritis after peroral administration; conditions: po
# How it was run: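 Male Lewis rats (130-150 g) given 0.1 mL Mycobacterium butyricum adjuvant (5 mg/mL in mineral oil) s.c. into the right hind paw; arthritis developed for 2 weeks. Groups of 10 matched for severity were dosed orally by gavage in PVA-acacia vehicle (10 mL/kg) for 7 days. Uninjected left paw volume was measured the day after the last dose. Percent decrease was calculated vs arthritic and nonarthritic controls. ED50 was read from a visually fitted semilog dose-response line.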
# Mus musculus [4] = experiment: Effective dose by mouse phenyl-p-benzoquinone writhing (PQW)assay after peroral administration; 16.7-121.5; conditions: po
# Mus musculus [5] = experiment: Effective dose by mouse phenyl-p-benzoquinone writhing (PQW)assay after peroral administration; activity value ranges from (25.5-94.1); conditions: po; how it was run: as §1
# Rattus norvegicus [6] = experiment: Decrease in paw volume by the effect of compound at a dose of 1 mg/kg
# How it was run: (§2)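 Male Lewis rats (130-150 g) got 0.1 mL adjuvant (heat-killed Mycobacterium butyricum, 5 mg/mL in mineral oil) subplantar in the right hind paw and were left 2 weeks. Groups of 10 matched for severity were dosed orally by gavage (PVA-acacia vehicle, 10 mL/kg) for 7 days. Uninjected left hind paw volume was read the next day. % decrease = (arthritic control − treated)/(arthritic − nonarthritic control) × 100; Student's t-test.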
# Mus musculus [7] = experiment: Effective dose by mouse phenyl-p-benzoquinone writhing (PQW)assay after peroral administration; 51.5-243; conditions: po
# Mus musculus [8] = experiment: Effective dose against mouse phenyl-p-benzoquinone writhing (PQW)assay, peroral administration; activity value ranges from (21.9-110); conditions: po
# Mus musculus [9] = experiment: Effective dose determined by mouse phenyl-p-benzoquinone writhing (PQW) assay after peroral administration; conditions: po; how it was run: as §1
# Rattus norvegicus [10] = experiment: Decrease in paw volume was evaluated at dose 150 mg/kg; how it was run: as §2
# Mus musculus [11] = experiment: Effective dose by mouse phenyl-p-benzoquinone writhing (PQW)assay after peroral administration; activity value ranges from (22.9 - 118); conditions: po; how it was run: as §1
# Mus musculus [12] = experiment: Effective dose by mouse phenyl-p-benzoquinone writhing (PQW)assay after peroral administration; activity value ranges from (49.8-84.8); conditions: po; how it was run: as §1
# Mus musculus [13] = experiment: Effective dose by mouse phenyl-p-benzoquinone writhing (PQW)assay after peroral administration; activity value ranges from (5.9 - 17.1); conditions: po; how it was run: as §1
# Mus musculus [14] = experiment: Effective dose by mouse phenyl-p-benzoquinone writhing (PQW)assay after peroral administration; activity value ranges from (8.6 - 78.6); conditions: po; how it was run: as §1
# Mus musculus [15] = experiment: Effective dose by mouse phenyl-p-benzoquinone writhing (PQW)assay after peroral administration; 27.2-42.9; conditions: po
# Mus musculus [16] = experiment: Effective dose by mouse phenyl-p-benzoquinone writhing (PQW)assay after peroral administration; 5.3-45.9; conditions: po
# Mus musculus [17] = experiment: Effective dose by mouse phenyl-p-benzoquinone writhing (PQW)assay after peroral administration; 0.16-0.57; conditions: po
# Rattus norvegicus [18] = experiment: Decrease in paw volume by the effect of compound at a dose of 75 mg/kg, highest dose (75 mg/kg); how it was run: as §2
# Mus musculus [19] = experiment: Effective dose by mouse phenyl-p-benzoquinone writhing (PQW)assay after peroral administration; activity value ranges from (3.1 - 39.5); conditions: po; how it was run: as §1
# Mus musculus [20] = experiment: Effective dose by mouse phenyl-p-benzoquinone writhing (PQW)assay after peroral administration; 14.9-77.8; conditions: po
# Mus musculus [21] = experiment: Effective dose by mouse phenyl-p-benzoquinone writhing (PQW)assay after peroral administration; activity value ranges from (10.9-125.8); conditions: po; how it was run: as §1
# Rattus norvegicus [22] = experiment: Decrease in paw volume by the effect of compound at a dose of 10 mg/kg; how it was run: as §2
# Mus musculus [23] = experiment: Effective dose by mouse phenyl-p-benzoquinone writhing (PQW)assay after peroral administration; activity value ranges from (0.9-4.5); conditions: po
# Mus musculus [24] = experiment: Effective dose by mouse phenyl-p-benzoquinone writhing (PQW)assay after peroral administration; 0.23-0.53; conditions: po
smiles,measurement,setting,value
O=S(=O)(c1nc(-c2ccccc2Cl)c(-c2ccccc2Cl)[nH]1)C(F)(F)C(F)F,ED50,Mus musculus [1],4.4 mg/kg
O=S(=O)(c1nc(-c2ccc(Cl)c(Cl)c2)c(-c2ccccc2)[nH]1)C(F)(F)F,ED50,Mus musculus [2],16 mg/kg
same,ED50,Rattus norvegicus [3],0.35 mg/kg
COc1ccc(-c2nc(SC(F)(F)C(F)F)[nH]c2-c2ccc(OC)cc2)cc1,ED50,Mus musculus [4],45 mg/kg
same,ED50,Rattus norvegicus [3],4.5 mg/kg
Cc1ccc(-c2[nH]c(S(=O)(=O)C(F)(F)C(F)F)nc2-c2cccc(Cl)c2)cc1,ED50,Mus musculus [5],49 mg/kg
same,Decrease,Rattus norvegicus [6],36%
COc1ccc(-c2nc(SC(F)F)[nH]c2-c2ccc(OC)cc2)cc1,ED50,Mus musculus [7],112 mg/kg
C[S+]([O-])c1nc(-c2ccc(Cl)cc2)c(-c2ccc(Cl)cc2)[nH]1 (stereo unspecified),ED50,Mus musculus [8],49 mg/kg
same,ED50,Rattus norvegicus [3],2.5 mg/kg
FC(F)(F)CSc1nc(-c2ccccc2)c(-c2ccccc2)[nH]1,ED50,Mus musculus [9],> 130 mg/kg
same,Decrease,Rattus norvegicus [10],54%
[O-][S+](c1nc(-c2ccc(Cl)c(Cl)c2)c(-c2ccccc2)[nH]1)C(F)(F)C(F)F (stereo unspecified),ED50,Mus musculus [11],52 mg/kg
same,ED50,Rattus norvegicus [3],0.45 mg/kg
CCCCC1C(=O)N(c2ccccc2)N(c2ccccc2)C1=O [PHENYLBUTAZONE],ED50,Mus musculus [12],65 mg/kg
O=S(=O)(CC(F)(F)F)c1nc(-c2ccc(Cl)cc2)c(-c2ccc(Cl)cc2)[nH]1,ED50,Mus musculus [13],10 mg/kg
same,ED50,Rattus norvegicus [3],10 mg/kg
COc1ccc(-c2nc(S(=O)(=O)CC(C)=O)[nH]c2-c2ccc(OC)cc2)cc1,ED50,Mus musculus [14],26 mg/kg
same,ED50,Rattus norvegicus [3],20 mg/kg
O=S(=O)(c1nc(-c2ccccc2)c(-c2ccccc2)[nH]1)C(F)(F)C(Cl)Cl,ED50,Mus musculus [15],34.2 mg/kg
same,ED50,Rattus norvegicus [3],1.7 mg/kg
Fc1ccc(-c2nc(SC(F)(F)F)[nH]c2-c2ccc(F)cc2)cc1,ED50,Mus musculus [16],15.6 mg/kg
same,ED50,Rattus norvegicus [3],0.035 mg/kg
COc1ccc(-c2nc(S(=O)(=O)C(F)(F)C(F)Br)[nH]c2-c2ccc(OC)cc2)cc1 (stereo unspecified),ED50,Mus musculus [17],0.3 mg/kg
CC[S+]([O-])c1nc(-c2ccccc2)c(-c2ccccc2)[nH]1 (stereo unspecified),ED50,Mus musculus [9],> 130 mg/kg
same,Decrease,Rattus norvegicus [18],44%
[O-][S+](c1nc(-c2ccc(Cl)cc2)c(-c2ccc(Cl)cc2)[nH]1)C(F)(F)C(F)F (stereo unspecified),ED50,Mus musculus [19],11 mg/kg
same,ED50,Rattus norvegicus [3],0.22 mg/kg
C=CSc1nc(-c2ccc(OC)cc2)c(-c2ccc(OC)cc2)[nH]1,ED50,Mus musculus [20],34 mg/kg
same,ED50,Rattus norvegicus [3],12 mg/kg
COc1ccc(-c2nc([S+]([O-])C(F)(F)F)[nH]c2-c2ccc(OC)cc2)cc1 (stereo unspecified),ED50,Mus musculus [21],37 mg/kg
same,ED50,Rattus norvegicus [3],3 mg/kg
CS(=O)(=O)c1nc(-c2cccc(Cl)c2)c(-c2ccccc2)[nH]1,ED50,Mus musculus [9],> 130 mg/kg
same,Decrease,Rattus norvegicus [22],55%
O=S(=O)(c1nc(-c2cccc(F)c2)c(-c2ccccc2)[nH]1)C(F)(F)C(F)F,ED50,Mus musculus [23],2 mg/kg
COc1ccc2c(c1)c(CC(=O)O)c(C)n2C(=O)c1ccc(Cl)cc1 [INDOMETHACIN],ED50,Mus musculus [24],0.35 mg/kg
